Test results reported in ChEMBL document CHEMBL1138845, “Design of non-nucleoside inhibitors of HIV-1 reverse transcriptase with improved drug resistance properties. 2” (J Med Chem, 2004).

Legend:
HeLa [1] = assay: Inhibitory concentration against human immunodeficiency virus type 1 (with K103N resistant mutation) was determined in HeLa-CD4 MAGI assay; format: functional, cell-based
Procedure, shortened: (§1)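 Tested against a panel of recombinant, isogenic HIV-1 viruses, wild type and NNRTI-resistant strains carrying engineered single or double RT mutations. The readout was IC50.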

HeLa [2] = assay: Inhibitory concentration against human immunodeficiency virus type 1 (with V106A/Y181C resistant mutation) was determined in HeLa-CD4 MAGI assay; format: functional, cell-based; procedure, shortened: as §1
HeLa [3] = assay: Inhibitory concentration against human immunodeficiency virus type 1 (with K103N/G190A resistant mutation) was determined in HeLa-CD4 MAGI assay; format: functional, cell-based; procedure, shortened: as §1
HeLa [4] = assay: Inhibitory concentration against human immunodeficiency virus type 1 (with V108I resistant mutation) was determined in HeLa-CD4 MAGI assay; format: functional, cell-based; procedure, shortened: as §1
HeLa [5] = assay: Inhibitory concentration against human immunodeficiency virus type 1 (with V108I/Y181C resistant mutation) was determined in HeLa-CD4 MAGI assay; format: functional, cell-based; procedure, shortened: as §1
MT4 [6] = assay: Ratio of cytotoxic concentration to that of inhibitory concentration as selectivity index was determined by MT-4 assay; format: functional, Homo sapiens
Procedure, shortened: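 Index is the IC50 in uninfected MT4 cells divided by the antiviral IC50 in MT4 cells infected with wild-type HIV-1 or the nevirapine-resistant strain carrying RT mutation Y181C.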

HeLa [7] = assay: Inhibitory concentration against human immunodeficiency virus type 1 (with Y188C resistant mutation) was determined in HeLa-CD4 MAGI assay; format: functional, cell-based; procedure, shortened: as §1
HeLa [8] = assay: Inhibitory concentration against human immunodeficiency virus type 1 (with K103N/Y181C resistant mutation) was determined in HeLa-CD4 MAGI assay; format: functional, cell-based; procedure, shortened: as §1
HeLa [9] = assay: Inhibitory concentration against human immunodeficiency virus type 1 (with V106A resistant mutation) was determined in HeLa-CD4 MAGI assay; format: functional, cell-based; procedure, shortened: as §1
HeLa [10] = assay: Inhibitory concentration against human immunodeficiency virus type 1 (with Y181C resistant mutation) was determined in HeLa-CD4 MAGI assay; format: functional, cell-based; procedure, shortened: as §1
MT4 [11] = assay: Inhibitory concentration against nevirapine resistant strain (with Y181C mutation in HIV-1 RT gene) of human immunodeficiency virus type 1 was determined by MT-4 assay; format: functional, cell-based
[12] = tested on: Human immunodeficiency virus 1; assay: Inhibitory concentration against wild type human immunodeficiency virus type 1 was determined by recombinant virus assay; format: functional, organism-based
Procedure, shortened: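 Isogenic recombinant HIV-1 carrying wild-type RT, tested in parallel with a panel of NNRTI-resistant RT mutants built on the same background; activity reported as IC50.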

HeLa [13] = assay: Inhibitory concentration against human immunodeficiency virus type 1 (with K103N/V108I resistant mutation) was determined in HeLa-CD4 MAGI assay; format: functional, cell-based; procedure, shortened: as §1
HeLa [14] = assay: Inhibitory concentration against human immunodeficiency virus type 1 (with G190A resistant mutation) was determined in HeLa-CD4 MAGI assay; format: functional, cell-based; procedure, shortened: as §1
MT4 [15] = assay: Inhibitory concentration against wild type human immunodeficiency virus type 1 was determined by MT-4 assay; format: functional, cell-based

Structure (SMILES)	IC50 (HeLa [1]) [nM]	IC50 (HeLa [2]) [nM]	IC50 (HeLa [3]) [nM]	IC50 (HeLa [4]) [nM]	IC50 (HeLa [5]) [nM]	Ratio (MT4 [6])	IC50 (HeLa [7]) [nM]	IC50 (HeLa [8]) [nM]	IC50 (HeLa [9]) [nM]	IC50 (HeLa [10]) [nM]	IC50 (MT4 [11]) [nM]	IC50 [12] [nM]	IC50 (HeLa [13]) [nM]	IC50 (HeLa [14]) [nM]	IC50 (MT4 [15]) [nM]
CC(C)c1c(O)nc2ccc(Cl)cc2c1OCC1CCC1	560	1900	560	79	440	>500	32	> 2000	380	210	230	15	> 2000	9	29
CCc1c(O)nc2ccc(F)cc2c1OC#CC1CC1	420	230	68	60	130	>8000	100	300	340	24	15	25	240	6	25
CCCc1c(O)nc2ccc(F)cc2c1OC#CC1CC1	> 2000	380	490	160	370	>8000	290	1400	440	1	81	66	> 2000	21	72
CCc1c(O)nc2ccc(Cl)cc2c1OC1CCCC1	> 2000	~1000	640	260	780	>40000	54	> 2000	> 2000	6	1020	72	> 2000	12	78
CCCc1c(O)nc2ccc(Cl)cc2c1OC1CCC1	> 2000	> 2000	> 2000	690	> 2000	>8000	290	> 2000	> 2000	1700	2500	300	> 2000	220	470
CCCc1c(O)nc2ccc(F)cc2c1OC1CCCC1	> 2000	> 2000	> 2000	350	> 2000	>40000	42	> 2000	> 2000	1800	1300	150	> 2000	370	150
CCCc1c(O)nc2ccc(Cl)cc2c1OC1CCCC1	> 2000	> 2000	> 2000	200	670	>40000	31	> 2000	270	> 2000	1700	60	> 2000	25	96
CCc1c(O)nc2ccc(F)cc2c1OCC1CCC1	270	> 2000	1100	250	870	>8000	130	> 2000	1700	390	230	89	> 2000	110	39
CCCc1c(O)nc2ccc(Cl)cc2c1OCC1CCCCC1	> 2000	> 2000	> 2000	> 2000	1000	>40000	23	> 2000	> 2000	690	1300	1200	> 2000	260	5100
CCOc1c(O)nc2ccc(F)cc2c1OCC1CCC1	> 2000	> 2000	> 2000	1500	> 2000	>8000	360	> 2000	> 2000	> 2000	1070	580	> 2000	86	470
CC(C)c1c(O)nc2ccc(Cl)cc2c1OC#CC1CC1	320	120	52	36	120	>8000	18	620	57	39	31	16	1200	3	24
CCCc1c(O)nc2ccc(C#N)cc2c1OC1CCCC1	> 2000	> 2000	> 2000	240	> 2000	>40000	52	> 2000	1300	1700	2000	65	> 2000	1	120
CCCc1c(O)nc2ccc(C)cc2c1OC1CCCC1	> 2000	> 2000	> 2000	710	> 2000	>40000	240	> 2000	> 2000	410	6400	400	> 2000	150	970
N#Cc1c(O)nc2ccccc2c1OCC1CCC1	> 2000	> 2000	> 2000	> 2000	> 2000	>8000	> 2000	> 2000	> 2000	> 2000	> 8000	> 2000	> 2000	> 2000	> 8000
CCCc1c(O)nc2ccc(Cl)cc2c1OC#CC1CC1	> 2000	120	300	60	230	>8000	70	1800	220	92	120	38	1400	15	109
CC(C)Cc1c(O)nc2ccc(Cl)cc2c1OC1CCCC1	> 2000	> 2000	> 2000	280	1100	>40000	59	> 2000	1500	37	1600	150	> 2000	42	52
CCCc1c(O)nc2ccc(F)cc2c1OCC1CCC1	1800	1700	> 2000	290	560	>8000	60	> 2000	1700	240	190	63	> 2000	46	69
